A selection: hits, their analogues and other compounds. The true share with any hit is near 2.2%.
Ba/F3 V617F tox: lowers viability of Ba/F3 cells expressing EpoR and JAK2V617F. ATP luminescence. inhibition, % at 5.6 µM. actives 1.1% (n = 220,000);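 active = inhibition above the campaign mean plus 3 SD over all tested compounds, cut at about 24% in these data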;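 note: cytokine-independent growth of Ba/F3 cells driven by EpoR plus mutant JAK2; 0% = DMSO-treated cells and 100% = JAK inhibitor I control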
BaF3 parental: counter-screen for JAK2V617F inhibitors: parental Ba/F3 viability inhibitors | CellTiter-Glo ATP luminescence | inhibition, % at 5.6 µM | actives 1.1% (n = 220,000) | AID 1486;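 active = inhibition above a per-campaign cutoff, the mean inhibition of all tested compounds plus 3 SD, cut at about 27% in these data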;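 note: 0% = DMSO wells and 100% = JAK Inhibitor I control wells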
IEC-6 cytotox: IEC-6 cytotoxicity, counter-screen for KLF5 inhibitors; inhibition, % at 5 µM; luminescence viability; actives 0.78% (n = 290,000); AID 1825; in the data active = inhibition above about 22%;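 note: 0% = plate median of test compound wells and 100% = cytotoxic reference compound wells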
b-catenin transl: alters nuclear translocation of beta-catenin in HeLa cells. nuclear translocation activity, % at 5 µM. actives 0.3% (n = 190,000). immunofluorescence imaging;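 active = nuclear translocation activity above 50% at 5 µM, with a well cell count of 50 or more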;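 note: per-cell ratio of nuclear to cytoplasmic median beta-catenin stain intensity; plate controls were DMSO negative control for no effect and GSK-3 inhibitor IX positive control for full effect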
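assay system = human HeLa cells, endogenous beta-catenin | times = compound treatment 24 h, 37°C, 5% CO2 | detection = Anti-beta-catenin immunofluorescence on PFA-fixed, Triton-permeabilized cells, DAPI nuclei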
APP transl inh: APP translation inhibition; SH-SY5Y APP 5'UTR-luciferase reporter, luminescence; inhibition, % at 2 µM; actives 0.82% (n = 190,000); AID 1285;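 active = inhibition above a set limit, derived from the sample mean plus 3 SD, cut at about 45% in these data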
MT stabilizer: stabilizes microtubules in HeLa cells | HeLa tubulin immunostaining HCS, 24 h; share of cells brighter than vehicle mean+2SD | actives 0.83% (n = 200,000) | % tubulin-high responders, % at 10 µM;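 active = plate Z-score above 3 for both tubulin-high and condensed-nucleus cell shares, with cell loss under 80%, at 10 µM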;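 note: anti alpha tubulin signal scored within the nucleus-defined area of each cell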
BaF3 tox 2: reduces parental Ba/F3 viability, JAK2V617F counter-screen; shares compounds with Ba/F3 V617F tox; CellTiter-Glo luminescence; cells kept alive by added IL-3; inhibition, % at 5.6 µM; actives 31% (n = 580); AID 1520;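 active = cell growth inhibition above the hit limit set in the earlier mutant JAK2 cell screen, cut at about 27% in these data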;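 note: plate controls were DMSO-treated cells for no effect and JAK Inhibitor I control wells for full effect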
JAK2V617F conf: confirmation: loss of viability in JAK2V617F-dependent Ba/F3 cells | actives 66% (n = 580) | shares compounds with Ba/F3 V617F tox | Ba/F3 EpoR-JAK2V617F viability, CellTiter-Glo luminescence | inhibition, % at 5.6 µM | AID 1521;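 active = mean inhibition above the hit cutoff derived in the earlier primary screen, cut at about 25% in these data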;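 note: 0% = DMSO-treated cells and 100% = JAK inhibitor I control wells; higher means lower luminescence from reduced cell ATP and viability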
Numbers without * were called inactive.

Results for Cc1cc(SCC(=O)N/N=C/c2ccc(O)c(O)c2)c(C)cc1Br ?
Ba/F3 V617F tox: 44.2*; BaF3 parental: 10.7; IEC-6 cytotox: -2.3; b-catenin transl: -4.0; APP transl inh: 25.0; MT stabilizer: 2.5; BaF3 tox 2: 4.7; JAK2V617F conf: 85.2*

Results for Cc1cc(OCC(=O)N2CCN(c3ccccn3)CC2)cc(C)c1Br ?
IEC-6 cytotox: -1.8

How did CC1CCN(CCC(=O)Nc2ccc(F)c(F)c2)CC1 do in these assays?
IEC-6 cytotox: -3.5

What do the screens show for `COc1ccc(NC(=O)/C(C#N)=C\c2cc(C)n(-c3ccc4c(c3)OCO4)c2C)cc1`?
Ba/F3 V617F tox: 29.7*; BaF3 parental: 5.0; IEC-6 cytotox: 5.0; APP transl inh: 6.9; MT stabilizer: 24.0*; BaF3 tox 2: 72.9*; JAK2V617F conf: 92.6*

Results for Cc1cccc(Nc2nc(NCc3ccco3)c3ccccc3n2)c1 ?
Ba/F3 V617F tox: 32.6*; BaF3 parental: 12.6; IEC-6 cytotox: 0.9; b-catenin transl: -1.8; APP transl inh: 17.8; MT stabilizer: 2.3; BaF3 tox 2: 49.5*; JAK2V617F conf: 52.5*

How did COc1ccc(Br)cc1CSC(=N)N do in these assays?
Ba/F3 V617F tox: 4.0; BaF3 parental: -2.5; IEC-6 cytotox: 5.2; b-catenin transl: -0.7; APP transl inh: -1.6; MT stabilizer: 1.4

What do the screens show for `CCOc1ccc(NC(=O)CN(C)C(=O)CCCOc2ccc(Cl)c(C)c2)cc1OCC`?
IEC-6 cytotox: -5.2

How did Cc1cc(C)c2nc(SCC(=O)N3CC(=O)Nc4ccccc43)c(C#N)cc2c1 do in these assays?
Ba/F3 V617F tox: 66.8*; BaF3 parental: 3.7; IEC-6 cytotox: -0.2; b-catenin transl: 43.9; APP transl inh: 95.9*; MT stabilizer: 10.1; BaF3 tox 2: 96.6*; JAK2V617F conf: 98.5*

What do the screens show for `COc1ccc(N(C)C(=O)C2CCN(S(=O)(=O)c3cccc4nonc34)CC2)cc1`?
IEC-6 cytotox: 3.3

How did Cc1nc([N+](=O)[O-])c(Br)n1Cc1ccc(Cl)c(Cl)c1 do in these assays?
Ba/F3 V617F tox: 46.4*; BaF3 parental: -1.8; IEC-6 cytotox: 13.8; b-catenin transl: 0.5; APP transl inh: 21.4; MT stabilizer: 3.0; BaF3 tox 2: 1.5; JAK2V617F conf: 84.6*

Results for Oc1ccc2ccccc2c1/C=N/Nc1ccccc1 ?
Ba/F3 V617F tox: -3.6; BaF3 parental: 0.9; IEC-6 cytotox: 0.0; b-catenin transl: 0.0; APP transl inh: -16.3; MT stabilizer: 4.4

Results for CCCOc1ccc2ccccc2c1/C=N/n1c(C)nnc1-n1nc(C)cc1C ?
Ba/F3 V617F tox: 23.5*; BaF3 parental: 25.9; IEC-6 cytotox: 12.0; b-catenin transl: 168.2*; APP transl inh: 9.3; MT stabilizer: 55.3*; BaF3 tox 2: 55.0*; JAK2V617F conf: 65.7*

Results for Cc1nn(-c2ccccc2)c(C)c1/C=N/NC(=O)c1cc(C(C)(C)C)[nH]n1 ?
Ba/F3 V617F tox: -2.7; BaF3 parental: 1.9; IEC-6 cytotox: -0.1; b-catenin transl: 0.1; APP transl inh: -2.2; MT stabilizer: 2.5

How did Cc1ccc(NC(=O)c2ccc([N+](=O)[O-])o2)cc1C do in these assays?
Ba/F3 V617F tox: 36.9*; BaF3 parental: 3.2; IEC-6 cytotox: 45.4*; b-catenin transl: 2.5; APP transl inh: 44.4; MT stabilizer: 5.4; BaF3 tox 2: 31.0*; JAK2V617F conf: 93.3*

Results for COc1ccc(F)cc1C(=O)C1CCCN(C(=O)c2cccc(N(C)C)c2)C1 (centres undefined) ?
Ba/F3 V617F tox: 101.8*; BaF3 parental: 4.5; IEC-6 cytotox: 5.1; b-catenin transl: -2.9; APP transl inh: -10.6; MT stabilizer: 4.6; BaF3 tox 2: -3.1; JAK2V617F conf: 7.2

How did COc1ccc(-c2c[n+](CC(=O)N3c4ccccc4Sc4ccccc43)c3n2CCC3)cc1 do in these assays?
Ba/F3 V617F tox: -1.1; BaF3 parental: -0.5; IEC-6 cytotox: -1.4; b-catenin transl: 1.3

How did CCC(=O)Nc1sc2c(c1C#N)CCC2 do in these assays?
Ba/F3 V617F tox: -4.4; BaF3 parental: 3.2; IEC-6 cytotox: 6.2; b-catenin transl: -1.7; APP transl inh: -8.2; MT stabilizer: 1.3

What do the screens show for `COc1ccc(O)c(/C=N/NC(=S)NCCc2ccccc2)c1`?
IEC-6 cytotox: 11.1

What do the screens show for `COc1cc(NC(=O)c2cccs2)c(OC)cc1NC(=O)Nc1ccc(F)cc1`?
IEC-6 cytotox: -0.9

How did CCCCC(=O)N1CCN(c2nc3ccc(Cl)cc3s2)CC1 do in these assays?
IEC-6 cytotox: -1.7

Results for Cc1cc(/C=N/n2cnnc2)c(C)n1-c1ccc(Cl)cc1 ?
Ba/F3 V617F tox: 5.9; BaF3 parental: 4.6; IEC-6 cytotox: 7.2; b-catenin transl: 3.9; APP transl inh: -2.8; MT stabilizer: 3.0

Results for COc1ccc(OC)c(C2CC(=O)c3c([nH]c(C(=O)OC(C)C)c3C)C2)c1 (centres undefined) ?
Ba/F3 V617F tox: 68.4*; BaF3 parental: 11.4; IEC-6 cytotox: 18.5; APP transl inh: 94.6*; MT stabilizer: 8.1; BaF3 tox 2: 57.5*; JAK2V617F conf: 89.7*

What do the screens show for `O=C(c1cnc2ccc3ccccc3c2c1)c1cc(F)ccc1O`?
Ba/F3 V617F tox: 26.3*; BaF3 parental: 16.0; IEC-6 cytotox: 2.8; b-catenin transl: 3.9; BaF3 tox 2: 17.7; JAK2V617F conf: 39.5*

What do the screens show for `O=C(CSCc1ccc(Cl)cc1)Nc1ccccc1O`?
Ba/F3 V617F tox: 1.0; BaF3 parental: 5.0; IEC-6 cytotox: -4.2; b-catenin transl: -1.9; APP transl inh: -3.6; MT stabilizer: 3.7

What do the screens show for `COC(CN(C(=O)CCl)C(C(=O)NC1CCCCC1)c1ccc(C)cc1)OC` (centres undefined)?
Ba/F3 V617F tox: 91.2*; BaF3 parental: 4.8; IEC-6 cytotox: 3.9; b-catenin transl: 2.3; APP transl inh: 4.5; MT stabilizer: 8.3; BaF3 tox 2: 0.9; JAK2V617F conf: 17.1

Results for Cc1ccc(/C(=N/Nc2nc3ccccc3s2)C2=C(O)c3ccccc3C2=O)cc1 ?
Ba/F3 V617F tox: 2.7; BaF3 parental: 6.0; IEC-6 cytotox: -2.7; b-catenin transl: -3.0; APP transl inh: 4.7; MT stabilizer: 2.2

What do the screens show for `Nc1nc(CCl)nc(Nc2ccc3ccccc3c2)n1`?
Ba/F3 V617F tox: 100.1*; BaF3 parental: 24.3; IEC-6 cytotox: 47.1*; b-catenin transl: 20.6; BaF3 tox 2: 8.7; JAK2V617F conf: 99.0*

Results for O=[N+]([O-])/C(C=Nc1ccccc1O)=C\Nc1ccccc1O ?
Ba/F3 V617F tox: 39.3*; BaF3 parental: 16.9; IEC-6 cytotox: 8.5; b-catenin transl: -0.3; BaF3 tox 2: 12.9; JAK2V617F conf: 67.9*

Compound activity: PubChem, several laboratories
